UCH37 inh: blocks the human deubiquitinase UCH37. inhibition, % (test concentration not listed). 0.33% of 330,000 active. purified proteasome/UCH37, Ub-AMC cleavage fluorescence. AID 588478. Q9Y5K5;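 active = mean inhibition over replicate wells above about 20%, limit read from the data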
Target sequence (Q9Y5K5 whole entry, looked up): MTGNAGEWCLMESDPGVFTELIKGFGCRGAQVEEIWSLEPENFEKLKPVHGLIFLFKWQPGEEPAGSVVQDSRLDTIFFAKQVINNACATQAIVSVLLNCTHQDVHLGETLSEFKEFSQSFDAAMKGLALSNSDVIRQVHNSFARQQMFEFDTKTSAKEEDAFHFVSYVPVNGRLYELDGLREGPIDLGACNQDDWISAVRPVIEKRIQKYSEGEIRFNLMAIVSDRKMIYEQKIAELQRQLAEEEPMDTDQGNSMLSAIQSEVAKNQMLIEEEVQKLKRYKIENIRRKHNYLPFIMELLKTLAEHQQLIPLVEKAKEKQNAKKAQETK
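Material: human UCH37 enzyme supplied as purified proteasome complex. Measure: % inhibition of Ub-AMC cleavage fluorescence. Medium: pH 7.4 Tris-HCl (50 mM) with ovalbumin, ATP-MgCl2, DTT. Times: 30 min preincubation with enzyme, 25 min cleavage at room temperature. Detection: AMC fluorescence intensity at 355/460 nm.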
MEKK2 WT-MEK5: raises or lowers MEK5 binding to wildtype human MEKK2 PB1 domain. AID 1531. binding response (% of control), % at 10 µM. 1.1% of 290,000 active. bead flow cytometry, Alexa488-MEK5 binding to MEKK2 WT; actives lie on both sides; in the data active = binding response below about 67% or above about 130%
MEKK2mut PB1 HTS: signal of MEK5 binding to mutant human MEKK2 PB1 domain. bead flow cytometry, Alexa488-MEK5 binding to MEKK2 mutant. percent response, % at 10 µM. 0.35% of 290,000 active; in the data active = percent response above about 24%, passing the limit was not always enough
MEKK3 PB1 HTS: MEKK3-MEK5 PB1 interaction, increase or decrease; Q99759; bead-based flow cytometry, Alexa488-MEK5 binding to MEKK3; actives lie on both sides; 0 = blocked by unlabeled MEK5, 100 = vehicle; binding response (% of control), % at 10 µM; 1.4% of 290,000 active;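 active = binding response more than 3 SD above or below the average of its plate-row segment, actives on both sides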;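 note: Alexa488 bead fluorescence after subtracting the streptavidin-only scavenger bead signal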
Apaf1 inhib: human Apaf-1 inhibition; reconstituted apoptosome caspase-3 activity, DEVD-Rh110 fluorescence; AID 489030; inhibition, % at 20 µM; 0.71% of 330,000 active; O14727; active = inhibition of at least 40% at 20 µM
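Assay system: Apoptosome proteins | Medium: pH 7.5 Hepes buffer with CHAPS, BSA, DTT | Also added: Cytochrome c and DEVD-Rh110 substrate | Times: 30 min plus 50 min, RT | Detection: Rhodamine 110 fluorescence at Ex 480/Em 540 nm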
UBC13 inh: human UBC13 polyubiquitination inhibition | P61088 | UBC13 polyubiquitin chain formation, TR-FRET | inhibition, % at 20 µM | 0.47% of 330,000 active | AID 485273; in the data active = inhibition above about 45%, passing the limit was not always enough
Target sequence (P61088 whole entry, looked up): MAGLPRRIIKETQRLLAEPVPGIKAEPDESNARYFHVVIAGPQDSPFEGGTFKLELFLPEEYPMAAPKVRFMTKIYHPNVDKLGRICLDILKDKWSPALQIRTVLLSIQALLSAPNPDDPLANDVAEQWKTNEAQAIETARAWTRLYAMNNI
MEKK2wt confirm: raises or lowers MEK5 binding to wildtype human MEKK2, retest. 2.4% of 5,900 active. AID 1892. bead flow cytometry, Alexa488-MEK5 binding to MEKK2 WT; actives lie on both sides. shares compounds with MEKK3 PB1 HTS. binding response (% of control), % at 10 µM; in the data active = binding response below about 16% or above about 210%; inactive = in between
MEKK2mut confirm: signal of MEK5 binding to mutant human MEKK2, retest; shares compounds with MEKK3 PB1 HTS; bead flow cytometry, Alexa488-MEK5 binding to MEKK2 mutant; percent response, % at 10 µM; 2% of 5,900 active; AID 1893; in the data active = percent response mostly above about 71%, no sharp cut-off; inactive = mostly below about 38%;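 note: higher means compound restores mutant binding toward wildtype level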
MEKK3 confirm: MEKK3-MEK5 PB1 inhibition, single concentration confirmation; shares compounds with MEKK3 PB1 HTS; bead flow cytometry, Alexa488-MEK5 binding to MEKK3; active compounds read low; binding response (% of control), % at 10 µM; 1.8% of 5,900 active;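 active = binding response below 72% of control, or above a set upper limit, though filed actives all read lower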;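 note: lower values mean stronger disruption of MEK5 binding to MEKK3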
Each line names hits and unclear results; the compound was inactive in the other large screens (follow-up assays come after a bar, where shown); [ ] = another dose, or the depositor's remark. Only some compounds are listed: those with a hit (about 3% of all), similar ones and a draw of the others.

O=C(Nc1ccc(S(=O)(=O)NCC2CCCO2)cc1)C1CC(=O)N(c2ccccc2)C1 (stereo not given)	none
Cc1c(NC(=O)c2cccs2)cccc1[N+](=O)[O-]	none
CC(=O)C1=C(O)C(=O)N(c2ccc(S(=O)(=O)Nc3nccs3)cc2)C1c1ccc([N+](=O)[O-])cc1 (stereo not given)	MEKK2 WT-MEK5 62[inhibitor], MEKK3 PB1 HTS 57[inhibitor] | MEKK2wt confirm inactive | MEKK2mut confirm inactive | MEKK3 confirm inactive
COc1ccc(C2=NN(C(=O)c3cccs3)C(c3ccccc3O)C2)cc1 (stereo not given)	MEKK3 PB1 HTS 50[inhibitor] | MEKK2wt confirm inactive | MEKK2mut confirm inactive | MEKK3 confirm inactive
N#Cc1c(-c2cccnc2)cc(-c2ccccc2)nc1N	MEKK3 PB1 HTS 129 | MEKK2wt confirm inactive | MEKK2mut confirm inactive | MEKK3 confirm inactive
COc1cc(-c2csc(CCn3nc(C)cc3C)n2)cc(OC)c1OC	MEKK2mut PB1 HTS active (no result: MEKK2 WT-MEK5) | MEKK2wt confirm inactive | MEKK2mut confirm inactive | MEKK3 confirm inactive
O=C(CNCCC1=CCCCC1)Nc1ccc(N2CCCCCC2)cc1	MEKK2 WT-MEK5 188 | MEKK2wt confirm inactive | MEKK2mut confirm inactive | MEKK3 confirm inactive
CC(C)c1ccc(C2C3CSCC=C3C(C#N)=C(N)C2(C#N)C#N)cc1 (stereo not given)	MEKK2 WT-MEK5 1.0[inhibitor], MEKK3 PB1 HTS 1.0[inhibitor] (no result: UCH37 inh) | MEKK2wt confirm inactive | MEKK2mut confirm inactive | MEKK3 confirm inactive
CCN(CC)CCN(C(=O)CCOc1ccccc1)c1nc2c(F)cc(F)cc2s1	MEKK2 WT-MEK5 148.0 | MEKK2wt confirm inactive | MEKK2mut confirm inactive | MEKK3 confirm inactive
CC(CNC(=O)CC(C)(C)C)NC(=O)CC(C)(C)C (stereo not given)	MEKK3 PB1 HTS 123.0 | MEKK2wt confirm inactive | MEKK2mut confirm inactive | MEKK3 confirm inactive
COC(=O)c1[nH]c2cc(OC)ccc2c1N	MEKK2 WT-MEK5 30[inhibitor], MEKK3 PB1 HTS 18[inhibitor] | MEKK2wt confirm inactive | MEKK2mut confirm inactive | MEKK3 confirm inactive
CC(C)C[C@H](NC(=O)c1cc2cc(Cl)ccc2n1C)C(=O)N1CCC(C(=O)O)CC1	none (no result: Apaf1 inhib, UBC13 inh)
NC(=O)C(c1ccccn1)c1ncc(C(F)(F)F)cc1Cl (stereo not given)	MEKK3 PB1 HTS 40[inhibitor] | MEKK2wt confirm inactive | MEKK2mut confirm inactive | MEKK3 confirm inactive
COc1ccc(-n2cc(CNC3CCN(C)CC3)c(-c3cccc(F)c3)n2)cc1	MEKK2 WT-MEK5 169.0 | MEKK2wt confirm inactive | MEKK2mut confirm inactive | MEKK3 confirm inactive
O=C1c2ccc([N+](=O)[O-])cc2C(=O)N1Cc1cccnc1	MEKK2mut PB1 HTS 25 | MEKK2wt confirm inactive | MEKK2mut confirm inactive | MEKK3 confirm inactive
COc1ccc2c(CCNC(=O)Nc3ccccc3)c[nH]c2c1	none
CCOC(=O)c1c(N)n(CC(C)NC(=O)C2CC2)c2nc3ccccc3nc12 (stereo not given)	none (no result: UCH37 inh, Apaf1 inhib, UBC13 inh)
CCN(CC(=O)Nc1ccc2c(c1)OCCO2)S(=O)(=O)c1ccc(F)cc1	none
COc1ccc(CN(C2CCCC2)S(=O)(=O)c2ccc(-n3cnnn3)cc2)cc1OC	none
CC1CCN(C(=O)CN2C(=O)NC3(CCCc4ccccc43)C2=O)CC1 (stereo not given)	none (no result: MEKK2 WT-MEK5, MEKK2mut PB1 HTS, MEKK3 PB1 HTS)
COc1ccc(N=Nc2cc(OC)c(N)cc2OC)cc1	none (no result: MEKK2 WT-MEK5, MEKK2mut PB1 HTS, MEKK3 PB1 HTS, Apaf1 inhib, UBC13 inh)
Cc1cc(C)cc(N(C(=O)C2CCCC2)C2C=CS(=O)(=O)C2)c1 (stereo not given)	MEKK3 PB1 HTS 76[inhibitor] | MEKK2wt confirm inactive | MEKK2mut confirm inactive | MEKK3 confirm inactive
CC(CCc1ccccc1)NCc1cccc2ccccc12 (stereo not given)	MEKK2 WT-MEK5 135.0 | MEKK2wt confirm inactive | MEKK2mut confirm inactive | MEKK3 confirm inactive
CC(C)c1ccc(OCc2ccc(C(=O)O)o2)cc1	none
